Bioassay records from PubChem.
An excerpt weighted towards active compounds, which were near 2.9% of everything screened.
Apaf-1 inh = human Apaf-1 inhibition; O14727; reconstituted apoptosome caspase-3 activity, DEVD-Rh110 fluorescence; inhibition, % at 20 µM; 330,000 compounds, 0.71% hits; AID 489030; active = inhibition of at least 40% at 20 µM;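 also: plate controls were DMSO wells for no effect and DEVD-CHO caspase inhibitor wells for full effect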
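Material: cell-free apoptosome with Apaf-1, procaspase-3 and caspase-9; Buffer or medium: Hepes pH 7.5 with detergent and BSA; Reagent: cytochrome c trigger plus (Z-DEVD)2-Rh110 caspase-3 substrate; Times: compound with Apaf-1, dATP, procaspase-3 30 min, then 50 min reaction, room temperature; Technique: Rh110 fluorescence intensity.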
SENP1 inh = inhibitors of human SENP1 SUMO protease catalytic domain. recombinant SENP1 catalytic domain, CyPet-SUMO1-YPet FRET cleavage. inhibition, % at 10 µM. 360,000 compounds, 0.21% hits;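 active = inhibition at least 30% at 10 µM, raw YFP signal under a set limit, fluorescence ratio 0.5 to 1.5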;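 also: 0% = enzyme with DMSO and 100% = no enzyme wells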
Target sequence (Q9P0U3 419-644 limits assumed): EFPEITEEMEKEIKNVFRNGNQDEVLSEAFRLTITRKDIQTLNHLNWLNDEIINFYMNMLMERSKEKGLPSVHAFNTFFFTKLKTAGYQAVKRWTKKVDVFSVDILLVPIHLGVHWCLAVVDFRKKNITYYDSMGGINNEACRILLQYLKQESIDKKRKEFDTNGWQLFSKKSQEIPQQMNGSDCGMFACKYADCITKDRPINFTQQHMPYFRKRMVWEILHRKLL
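Controls: no-enzyme wells low, DMSO-plus-enzyme wells high control. Test system: human recombinant His6-tagged SENP1 catalytic domain enzyme. Reagent: SFCypet-SUMO1-SFYpet FRET protein substrate, 25 nM final. Doses: one dose per compound, 10 µM, 0.5% DMSO. Detection: FRET, CFP and YFP emission. Timing: 50 min reaction at room temperature.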
SENP8 block-1 = blocks human SENP8 cleavage of Nedd8 substrate; Q96LD8; recombinant SENP8, Nedd8 substrate fluorescence; inhibition, % at 20 µM; 360,000 compounds, 0.64% hits; in the data active = inhibition mostly above about 40%, no sharp cut-off; inactive = mostly below about 27%
SENP7 inh = SENP7 protease inhibition; Q9BQF6; recombinant SENP7, Z-RLRGG-aminoluciferin luminescence, 40 min; inhibition, % at 5 µM; 330,000 compounds, 1.5% hits; AID 434973;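 active = inhibition above about 50% at the single test dose, limit read from the data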;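 also: plate controls were DMSO with enzyme for no effect and no enzyme buffer wells for full effect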
Target sequence (Q9BQF6 706-1050 limits assumed): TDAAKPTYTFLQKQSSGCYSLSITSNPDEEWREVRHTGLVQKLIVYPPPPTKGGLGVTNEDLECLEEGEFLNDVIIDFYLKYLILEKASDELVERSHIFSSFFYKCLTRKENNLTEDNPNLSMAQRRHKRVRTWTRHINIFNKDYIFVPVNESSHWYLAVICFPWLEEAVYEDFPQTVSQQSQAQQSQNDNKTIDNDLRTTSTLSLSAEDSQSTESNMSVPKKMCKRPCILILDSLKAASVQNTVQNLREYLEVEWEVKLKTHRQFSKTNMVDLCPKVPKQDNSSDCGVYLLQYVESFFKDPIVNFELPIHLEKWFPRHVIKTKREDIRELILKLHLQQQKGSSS
SENP6 inh = SENP6 protease inhibition | 330,000 compounds, 1.8% hits | AID 2599 | Recombinant SENP6 catalytic domain, aminoluciferin luminescence | Q9GZR1 | inhibition, % at 10 µM;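 active = inhibition above about 50% at the single tested dose, limit read from the data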;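 also: plate controls were DMSO wells with enzyme for no effect and DMSO wells lacking enzyme for full effect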
SENP8 block-2 = inhibitors of human SENP8 protease; purified SENP8, Z-RLRGG-aminoluciferin cleavage, luminescence; inhibition, % at 10 µM; 330,000 compounds, 1.2% hits; in the data active = inhibition above about 50%
Apaf-1 inh conf = Apaf-1 inhibition, single-dose confirmed; 1,800 compounds, 25% hits; shares compounds with Apaf-1 inh; AID 504614; reconstituted apoptosome, caspase-3 DEVD-Rh110 fluorescence; inhibition, % at 20 µM;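 active = mean inhibition of at least 40% at 20 µM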;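 also: plate controls were DMSO wells for no effect and DEVD-CHO caspase inhibitor control wells for full effect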
Rh110 interf inh = interferes with Rh110 fluorescence, flagging false Apaf-1 inhibitors; shares compounds with Apaf-1 inh; Rh110 fluorescence interference, quenched caspase reaction; activation (fluorescence interference), % at 20 µM; 1,800 tested, under 10 active;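 active = signal rise of 40% or more at 20 µM, treated as a fluorescence artifact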
Apaf1 inh interf = shows fluorescence interference in the Apaf-1 inhibitor assay format; shares compounds with Apaf-1 inh; fluorescence interference counterscreen, Apaf-1 assay format; IC50, µM; 460 tested, under 10 active; AID 588538; call rule not given here
Numbers without * were called inactive; i = inactive; · = not tested or not shown.

SMILES | Apaf-1 inh | SENP1 inh | SENP8 block-1 | SENP7 inh | SENP6 inh | SENP8 block-2 | Apaf-1 inh conf | Rh110 interf inh | others
O=C1C=C(c2ccc3c(c2)OCO3)C[C@@H](c2ccc(Cl)cc2)C1 | 19 | -1 | -456 | -4 | -19 | -12 | · | ·
CCOC(=O)c1cc(-c2ccc(/C=N\n3cnnc3)o2)ccc1Cl | 2 | -6 | -66 | 8 | 3 | 5 | · | ·
CC(Nc1ccccc1)c1cc(Cl)ccc1O (stereo unspecified) | 7 | 1 | 25 | 1 | -5 | -4 | · | ·
O=C(O)CCNc1cc(N2CCN(C(=O)c3ccco3)CC2)c2noc3c2c1C(=O)c1ccccc1-3 | 81* | 99 | 70* | 35 | 51* | 36 | 73* | 1 | Apaf1 inh interf=13*
CCCNC(=O)C1(C)CCN(C(=O)c2ccccc2OC)C1 (stereo unspecified) | · | -1 | 6 | · | · | · | · | ·
COc1ccc(Cl)cc1S(=O)(=O)N1CCC(C(=O)NCc2ccco2)CC1 | -1 | 1 | 0 | -3 | -16 | -2 | · | ·
Cc1ccc(-c2cc(C(=O)NCCCN3CCOCC3)c3ccc(Cl)c(C)c3n2)cc1 | 55* | -1 | -241 | -1 | -6 | -3 | 24 | 11
COc1ccc(CNC(=O)CCNS(=O)(=O)c2cc(Br)cnc2N)cc1 | 15 | 0 | -41 | -4 | -10 | 1 | · | ·
COc1ccc(S(=O)(=O)N2CCN(c3ccc4nnc(-c5ccc(F)cc5)n4n3)CC2)cc1 | 51* | 2 | -31 | -4 | -7 | 1 | 47* | 0 | Apaf1 inh interf=>100
CCN(CC(=O)Nc1ccccc1OC)C(=O)c1ccccc1Sc1ccccc1C#N | 58* | 1 | 4 | 2 | -2 | -4 | 42* | 9 | Apaf1 inh interf=>100
COC(=O)C1=C(C)N(Cc2ccccc2)C(=NCC(C)C)N[C@H]1c1cccc(F)c1 | 44* | 1 | 9 | 0 | -25 | -8 | 5 | -1
CC(=O)Nc1cccc(C(=O)NC(C)c2ccc(-n3ccnc3)cc2)c1 (stereo unspecified) | 41* | 1 | -5 | -10 | -25 | -11 | 35 | 3
CCc1ccc(S(=O)(=O)/N=C2\C=C(Nc3ccc(C(=O)O)cc3)C(=O)c3ccccc32)cc1 | 96* | 0 | 44* | 63* | 92* | 94* | 89* | 0 | Apaf1 inh interf=>100
NS(=O)(=O)c1ccc(CNC(=O)Cc2ccsc2)cc1 | -3 | -2 | 8 | 1 | -4 | -7 | · | ·
CNc1nc(Oc2cccc(NC(C)=O)c2)c2sccc2n1 | · | -2 | -285 | · | · | · | · | ·
COC(=O)Cc1c(C)c2ccc(OCC(=O)NC3CCS(=O)(=O)C3)cc2oc1=O (stereo unspecified) | -14 | -4 | -392 | 5 | -3 | -4 | · | ·
C(=NN1CCCCCC1)c1ccccc1 | · | 1 | 11 | · | · | · | · | ·
COC(=O)c1ccc(-c2ncc(-c3cccc4ccccc34)o2)cc1 | 42* | -12 | i | -14 | -21 | -15 | 9 | 7
CC(=O)N(C1=C(Cl)C(=O)c2ccccc2C1=O)C1CCCCC1 | 85* | -13 | -113 | 21 | 51* | 45 | 90* | 5 | Apaf1 inh interf=>100
CC/C(=N/Nc1ccccc1C)c1cnnc(SC)n1 | 41* | 1 | 11 | 7 | 27 | 0 | 2 | -8
CC(Oc1ccc(Br)cc1)C(=O)NCC(C)(C)N1CCOCC1 (stereo unspecified) | 47* | 1 | 17 | 3 | -3 | 3 | 34 | -1
CCOC(=O)NNc1ccccc1 | -25 | 1 | 25 | 1 | 8 | 6 | · | ·
Cc1cn([C@H]2C[C@H](O)[C@@H](CNC(=O)[C@H](N)C3CC3)O2)c(=O)[nH]c1=O | · | 1 | -15 | · | · | · | · | ·
Cc1sc2ncnc(N3CCC(C(=O)N(C)CC(=O)Nc4ccccc4Cl)CC3)c2c1C | 60* | -1 | 7 | 8 | 13 | 9 | 35 | 1
COCCn1c(C)cc(C(=O)COC(=O)c2ccc3ncsc3c2)c1C | -2 | -2 | 6 | 4 | -1 | -1 | · | ·
SMILES | Apaf-1 inh | SENP1 inh | SENP8 block-1 | SENP7 inh | SENP6 inh | SENP8 block-2 | Apaf-1 inh conf | Rh110 interf inh | others
CCN(CC)C(=O)[C@H]1CC(CC(=O)NCCCN(C)C)C(=O)N2CCc3c([nH]c4ccccc34)[C@]12C (stereo partly specified) | 44* | -2 | 6 | 6 | -30 | 2 | 10 | -1
CC(C)N=C(N)N=C(N)Nc1ccc(Cl)cc1 | 13 | 2 | 12 | -6 | 2 | -6 | · | ·
Nc1cc2nsnc2cc1Br | 98* | 48 | 93* | 95* | 96* | 97* | 99* | 6 | Apaf1 inh interf=>100
C#CCOCCOCCOCCNc1nc(N2CCN(C(=O)[C@H](CCCCN)n3cc(CCCC)nn3)CC2)nc(N2CCN(C(=O)[C@H](CCCCN)n3cc(CCCC)nn3)CC2)n1 | 50* | -1 | 23 | -7 | -20 | -12 | 11 | -3
CCN(CC)C(=O)C1=C(C)N(Cc2ccc(OC)cc2)C(=O)C(CC(=O)NC2CC2)C1 (stereo unspecified) | · | -1 | -20 | · | · | · | · | ·
CC1CC(=O)Nc2ccccc2N1C(=O)COc1ccccc1C(N)=O (stereo unspecified) | · | 2 | 15 | · | · | · | · | ·
C/C(=N\Nc1nncc2ccccc12)c1ccc(C(C)(C)C)cc1 | 17 | 2 | 20 | 5 | -5 | -6 | · | ·
O=C(Oc1ccc(Cl)c2cccnc12)c1cccc([N+](=O)[O-])c1 | 15 | 3 | 21 | 2 | -3 | 4 | · | ·
CN(Cc1cnn(C)c1)Cc1nc(Cc2ccccc2Cl)no1 | -5 | 2 | 8 | -4 | 5 | 0 | · | ·
COc1cc2c(cc1OC)C(c1ccc(-c3cc(Cl)ccc3Cl)o1)=NCC2 | 32 | -37 | i | 6 | -4 | 4 | · | ·
COc1ccccc1N1CCN(C(c2cccs2)C(C)NS(=O)(=O)c2ccccc2)CC1 (stereo unspecified) | 55* | 1 | 15 | -13 | -26 | -7 | 46* | 3 | Apaf1 inh interf=>100
CCN1CCN(C(CNS(=O)(=O)c2ccccc2)c2ccccc2)CC1 (stereo unspecified) | 0 | 4 | 15 | -4 | 13 | 9 | · | ·
